Experimental data from ChEMBL document CHEMBL1142626, “Insecticidal and mutagenic evaluation of two annonaceous acetogenins” (J Nat Prod, 2000).

Assays:
Salmonella typhimurium [1] = experiment: Mutagenic activity in Salmonella Typhimurium TA100 assessed as number of revertants at 100 ug/plate in absence of Wistar rat S9 liver homogenate; type: toxicity, organism-based; details: salmonella enterica subsp. enterica serovar typhimurium
Outline: (§1)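 Salmonella/microsome plate test, with or without S9 from livers of male Wistar rats (~200 g). Strain markers and spontaneous revertant counts were routinely verified. Revertants are reported as mean ± standard error of triplicate plates. Strain-specific positive controls were used, with 2-aminoanthracene for all strains when S9 was present.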

Salmonella typhimurium [2] = experiment: Mutagenic activity in Salmonella Typhimurium TA102 assessed as number of revertants at 20 ug/plate in absence of Wistar rat S9 liver homogenate; type: toxicity, organism-based; details: salmonella enterica subsp. enterica serovar typhimurium; outline: as §1
Salmonella typhimurium [3] = experiment: Mutagenic activity in Salmonella Typhimurium TA98 assessed as number of revertants at 50 ug/plate in presence of Wistar rat S9 liver homogenate; type: toxicity, organism-based, Liver S9 fraction; details: salmonella enterica subsp. enterica serovar typhimurium
Outline: (§2)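 Salmonella/microsome plate test (Ames) in strain TA98, with genetic markers and spontaneous revertant counts verified routinely. Run with and without S9 mix, the S9 being liver postmitochondrial supernatant from male Wistar rats of about 200 g. Doses ran from 0.01 to 100 µg/plate. Revertants are the mean of triplicate plates with standard error. Positive controls were 0.5 µg 4-nitroquinoline-N-oxide without S9 and 15 µg 2-aminoanthracene with S9.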

[4] = test system: Leptinotarsa decemlineata; experiment: Insecticidal activity against Leptinotarsa decemlineata assessed as mortality at 5 ug by hemolymph injection after 72 hrs; type: functional
Outline: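 Adult L. decemlineata (20 beetles) were injected with 5 µg in DMSO through the metepimeron suture of the thorax. Beetles were kept on potato leaves. Symptoms and mortality were recorded up to 3 days, analysed by contingency tables and Abbott-corrected.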

Spodoptera littoralis [5] = experiment: Antifeedant effect against Spodoptera littoralis assessed as feeding reduction at 100 ug/cm2 relative to control; type: functional; parameters: scale not given: the % may be the effect or the level left
Outline: (§3)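 Choice test on leaf disks using adult L. decemlineata or newly emerged fifth-instar S. littoralis larvae. Five to 10 plates per treatment, three insects each. Uneaten leaf-disk area was measured by scanner. %FR = [1 − (treatment/control consumption)] × 100 per arena. Where FR exceeded 50%, EC50 was taken from linear regression of %FR on log dose.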

Salmonella typhimurium [6] = experiment: Mutagenic activity in Salmonella Typhimurium TA98 assessed as number of revertants at 0.1 ug/plate in absence of Wistar rat S9 liver homogenate; type: toxicity, organism-based; details: salmonella enterica subsp. enterica serovar typhimurium; outline: as §1
Salmonella typhimurium [7] = experiment: Mutagenic activity in Salmonella Typhimurium TA102 assessed as number of revertants at 0.01 ug/plate in absence of Wistar rat S9 liver homogenate; type: toxicity, organism-based; details: salmonella enterica subsp. enterica serovar typhimurium; outline: as §1
Salmonella typhimurium [8] = experiment: Mutagenic activity in Salmonella Typhimurium TA102 assessed as number of revertants at 20 ug/plate in presence of Wistar rat S9 liver homogenate; type: toxicity, organism-based, Liver S9 fraction; details: salmonella enterica subsp. enterica serovar typhimurium; outline: as §1
[9] = test system: Leptinotarsa decemlineata; experiment: Antifeedant effect against Leptinotarsa decemlineata assessed as feeding reduction at 10 ug/cm2; type: functional, organism-based; outline: as §3
Salmonella typhimurium [10] = experiment: Mutagenic activity in Salmonella Typhimurium TA98 assessed as number of revertants at 0.01 ug/plate in absence of Wistar rat S9 liver homogenate; type: toxicity, organism-based; details: salmonella enterica subsp. enterica serovar typhimurium; outline: as §1
Myzus persicae = experiment: Insecticidal activity against Myzus persicae assessed as increase in mortality at 100 ug/cm2 observed daily for 4 days; type: functional, organism-based
Outline: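 No-choice test: 20 boxes, each with five same-age apterous adult M. persicae (100 insects). Nymphs produced in the first 48 h were separated from adults and kept in similarly treated boxes. Both were observed daily for 4 days for mortality. Analysed by contingency tables and LSD test.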

Spodoptera littoralis [11] = experiment: Antifeedant effect against Spodoptera littoralis L6 larvae assessed as relative consumption rate at 10 ug, po after 72 hrs; type: functional
Outline: (§4)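 Preweighed, newly emerged S. littoralis L6 larvae (20 per experiment) were orally cannulated with 10 µg in 2 µL DMSO; controls got solvent alone. Relative consumption and growth rates were calculated at 72 h on a dry-weight basis. Log-transformed weights were analysed by ANOVA with LSD tests.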

Salmonella typhimurium [12] = experiment: Mutagenic activity in Salmonella Typhimurium TA100 assessed as number of revertants at 100 ug/plate in presence of Wistar rat S9 liver homogenate; type: toxicity, organism-based, Liver S9 fraction; details: salmonella enterica subsp. enterica serovar typhimurium; outline: as §1
Salmonella typhimurium [13] = experiment: Mutagenic activity in Salmonella Typhimurium TA100 assessed as number of revertants at 50 ug/plate in absence of Wistar rat S9 liver homogenate; type: toxicity, organism-based; details: salmonella enterica subsp. enterica serovar typhimurium; outline: as §1
Salmonella typhimurium [14] = experiment: Mutagenic activity in Salmonella Typhimurium TA100 assessed as number of revertants at 0.1 ug/plate in absence of Wistar rat S9 liver homogenate; type: toxicity, organism-based; details: salmonella enterica subsp. enterica serovar typhimurium; outline: as §1
Salmonella typhimurium [15] = experiment: Mutagenic activity in Salmonella Typhimurium TA100 assessed as number of revertants at 10 ug/plate in presence of Wistar rat S9 liver homogenate; type: toxicity, organism-based, Liver S9 fraction; details: salmonella enterica subsp. enterica serovar typhimurium; outline: as §1
Salmonella typhimurium [16] = experiment: Mutagenic activity in Salmonella Typhimurium TA100 assessed as number of revertants at 0.01 ug/plate in absence of Wistar rat S9 liver homogenate; type: toxicity, organism-based; details: salmonella enterica subsp. enterica serovar typhimurium; outline: as §1
Salmonella typhimurium [17] = experiment: Mutagenic activity in Salmonella Typhimurium TA102 assessed as number of revertants at 50 ug/plate in presence of Wistar rat S9 liver homogenate; type: toxicity, organism-based, Liver S9 fraction; details: salmonella enterica subsp. enterica serovar typhimurium; outline: as §1
Salmonella typhimurium [18] = experiment: Mutagenic activity in Salmonella Typhimurium TA98 assessed as number of revertants at 0.1 ug/plate in presence of Wistar rat S9 liver homogenate; type: toxicity, organism-based, Liver S9 fraction; details: salmonella enterica subsp. enterica serovar typhimurium; outline: as §1
Salmonella typhimurium [19] = experiment: Mutagenic activity in Salmonella Typhimurium TA98 assessed as number of revertants at 20 ug/plate in presence of Wistar rat S9 liver homogenate; type: toxicity, organism-based, Liver S9 fraction; details: salmonella enterica subsp. enterica serovar typhimurium; outline: as §2
Salmonella typhimurium [20] = experiment: Mutagenic activity in Salmonella Typhimurium TA98 assessed as number of revertants at 1 ug/plate in absence of Wistar rat S9 liver homogenate; type: toxicity, organism-based; details: salmonella enterica subsp. enterica serovar typhimurium; outline: as §1
Spodoptera littoralis [21] = experiment: Antifeedant effect against Spodoptera littoralis L6 larvae assessed as relative growth rate at 10 ug, po after 72 hrs; type: functional; outline: as §4
Salmonella typhimurium [22] = experiment: Mutagenic activity in Salmonella Typhimurium TA98 assessed as number of revertants at 0.01 ug/plate in presence of Wistar rat S9 liver homogenate; type: toxicity, organism-based, Liver S9 fraction; details: salmonella enterica subsp. enterica serovar typhimurium; outline: as §1
Salmonella typhimurium [23] = experiment: Mutagenic activity in Salmonella Typhimurium TA98 assessed as number of revertants at 100 ug/plate in presence of Wistar rat S9 liver homogenate; type: toxicity, organism-based, Liver S9 fraction; details: salmonella enterica subsp. enterica serovar typhimurium; outline: as §2
Salmonella typhimurium [24] = experiment: Mutagenic activity in Salmonella Typhimurium TA98 assessed as number of revertants at 10 ug/plate in absence of Wistar rat S9 liver homogenate; type: toxicity, organism-based; details: salmonella enterica subsp. enterica serovar typhimurium; outline: as §1

CCCCCC[C@H](O)CCC[C@H](O)[C@H]1CC[C@H]([C@H]2CC[C@H]([C@H](O)CCCCCCCCCCCCC3=C[C@H](C)OC3=O)O2)O1 [SQUAMOCIN]
Activity (Salmonella typhimurium [1]): 21 | Activity (Salmonella typhimurium [2]): 98 | Activity (Salmonella typhimurium [3]): 36 | Activity [4]: 92.18% | Activity (Spodoptera littoralis [5]): <40% | Activity (Salmonella typhimurium [6]): 25 | Activity (Salmonella typhimurium [7]): 259 | Activity (Salmonella typhimurium [8]): 139 | Activity [9]: Toxic | Activity (Salmonella typhimurium [10]): 27 | Activity (Myzus persicae): Non-toxic | Activity (Spodoptera littoralis [11]): 20.35 mg | Activity (Salmonella typhimurium [12]): 102 | Activity (Salmonella typhimurium [13]): 39 | Activity (Salmonella typhimurium [14]): 140 | Activity (Salmonella typhimurium [15]): 142 | Activity (Salmonella typhimurium [16]): 154 | Activity (Salmonella typhimurium [17]): 99 | Activity (Salmonella typhimurium [18]): 39 | Activity (Salmonella typhimurium [19]): 43 | Activity (Salmonella typhimurium [20]): 26 | Activity (Spodoptera littoralis [21]): 3.36 mg | Activity (Salmonella typhimurium [22]): 36 | Activity (Salmonella typhimurium [23]): 31 | Activity (Salmonella typhimurium [24]): 18
